Test results taken from ChEMBL document CHEMBL1151765, “Rational design of substituted diarylureas: a scaffold for binding to G-quadruplex motifs” (J Med Chem, 2008).
The source made the active and inactive calls. The rule behind the calls is not given here.

How the values were obtained:
[1] = Stabilization of d[AGAG3AG2GCGCTG3AG2AG3GCT] sequence of c-kit1 G-quadruplex DNA assessed as change in melting temperature at 1 uM by FRET assay
Procedure, shortened: (§1)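 Dual-labelled FAM/TAMRA oligos at 400nM in 60mM KCl potassium cacodylate buffer, pH 7.4, heated to 85 °C for 10 min, then cooled. Ligand added to 1µM; buffer alone as negative control. Excitation 450–495nm, emission read at 515–545nm every 0.5 °C from 30–100 °C. ΔTm is ligand Tm minus control Tm, from four experiments ± maximum sd; c-kit1 curves fitted to sigmoids.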

[2] = Stabilization of d[G3(T2AG3)3] sequence of F21T telomeric G-quadruplex DNA assessed as change in melting temperature at 1 uM by FRET assay
Procedure, shortened: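 Dual-labelled oligo (5′-FAM, 3′-TAMRA) at 400nM in FRET buffer (60mM KCl, K cacodylate, pH 7.4), heated to 85 °C for 10 min, cooled to room temperature. Ligand added from DMSO dilution. Excitation 450–495nm, emission 515–545nm, read every 0.5 °C from 30–100 °C. ΔTm from four experiments: averaged ligand Tm minus averaged buffer-control Tm, ± maximum sd.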

[3] = Stabilization of d[C3G3CG3CGCGAG3AG4AG2] sequence of c-kit2 G-quadruplex DNA assessed as change in melting temperature at 1 uM by FRET assay; procedure, shortened: as §1
[4] = Stabilization of d[G3(T2AG3)3] sequence of F21T telomeric G-quadruplex DNA assessed as change in melting temperature at 1 uM by FRET assay relative to BRACO-19 in presence of calf thymus DNA
Procedure, shortened: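 F21T FRET melting with ligand at 1µM in the presence of calf thymus DNA competitor at increasing bp concentrations. Retained stabilization, from three experiments, normalized to the ligand's ΔTm with no competitor (100%) ± normalized sd.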

[5] = species: Homo sapiens; experiment: Binding affinity to biotin-labeled human telomeric d[AG3(T2AG3)3] sequence by surface plasmon resonance analysis
Procedure, shortened: (§2)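 Streptavidin chip with 5′-biotinylated DNA immobilized to 350-400 RU; blank reference flow cell. Run in 10mM HEPES, 100mM KCl, 3mM EDTA, P20 surfactant, pH 7.3, 25°C. Ligand 1nM to 10µM (from 20mM DMSO stock) injected at 50µl/min for 5–10 min to steady state, then 10 min buffer dissociation; glycine pH 2.0 regeneration between cycles.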

[6] = Binding affinity to biotin-labeled d[(AG3)2CGCTG3AG2AG3] sequence of c-kit1 G-quadruplex DNA by surface plasmon resonance analysis; procedure, shortened: as §2
[7] = Binding affinity to biotin-labeled d[(CG3)2CGCGAG3AG4] sequence of c-kit2 G-quadruplex DNA by surface plasmon resonance analysis; procedure, shortened: as §2
[8] = Binding affinity to biotin-labeled d[(AG3TG4)2A] sequence of c-myc G-quadruplex DNA by surface plasmon resonance analysis; procedure, shortened: as §2
[9] = Binding affinity to biotin-labeled d[CGA2T2CGTCTC2GA2T2CG] sequence of duplex DNA by surface plasmon resonance analysis; procedure, shortened: as §2
[10] = Selectivity ratio of equilibrium binding constant K for human telomeric d[AG3(T2AG3)3] sequence to equilibrium binding constant K for d[CGA2T2CGTCTC2GA2T2CG] sequence of duplex DNA
[11] = Selectivity ratio of equilibrium binding constant K for d[(AG3)2CGCTG3AG2AG3] sequence of c-kit1 G-quadruplex DNA to equilibrium binding constant K for d[CGA2T2CGTCTC2GA2T2CG] sequence of duplex DNA
[12] = Selectivity ratio of equilibrium binding constant K for d[(CG3)2CGCGAG3AG4] sequence of c-kit2 G-quadruplex DNA to equilibrium binding constant K for d[CGA2T2CGTCTC2GA2T2CG] sequence of duplex DNA
[13] = Selectivity ratio of equilibrium binding constant K for d[(AG3TG4)2A] sequence of c-myc G-quadruplex DNA to equilibrium binding constant K for d[CGA2T2CGTCTC2GA2T2CG] sequence of duplex DNA
[14] = molecular target: T1, Telomerase reverse transcriptase (Homo sapiens, UniProt O14746); experiment: Inhibition of telomerase by TRAP-LIG assay
[15] = molecular target: T1, Telomerase reverse transcriptase; experiment: Inhibition of telomerase at 50 uM by TRAP-LIG assay relative to control
[16] = test system: MCF7; experiment: Cytotoxicity against human MCF7 cells after 96 hrs by SRB assay; type: functional, cell-based; details: MCF7, 96 h
[17] = test system: A549; experiment: Cytotoxicity against human A549 cells after 96 hrs by SRB assay; type: functional, cell-based; details: A549, 96 h
[18] = Cytotoxicity against human WI38 cells after 96 hrs by SRB assay; type: cell-based; details: WI-38, 96 h
[19] = test system: A549; experiment: Selectivity ratio of IC50 for human A549 cells to IC50 for human WI38 cells
[20] = test system: MCF7; experiment: Cytotoxicity against human MCF7 cells assessed as population doubling at 3.50 uM after 1 week […] relative to control; type: functional
Procedure, shortened: (§3)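 MCF7 cells (1×10^5) treated with sub-cytotoxic ligand concentrations for 1 week, biweekly dosing. Cells counted by haemocytometer; population doublings n = (log Pn – log P0)/log2. Values normalized to vehicle control (100%) ± sd, two independent concentrations per ligand.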

[21] = test system: MCF7; experiment: Cytotoxicity against human MCF7 cells assessed as population doubling at 7 uM after 1 week […] relative to control; type: functional; procedure, shortened: as §3
[22] = test system: MCF7; experiment: Cytotoxicity against human MCF7 cells assessed as cell senescence at 3.5 uM after 1 week by beta-galactosidase assay; type: functional
[23] = Stabilization of d[(TA)2GC(TA)2T6(TA)2]GC(TA)2 sequence of duplex DNA assessed as change in melting temperature at 1 uM by FRET assay; procedure, shortened: as §1
[24] = test system: MCF7; experiment: Cytotoxicity against human MCF7 cells assessed as population doubling at 1 uM after 1 week […] relative to control; type: functional; procedure, shortened: as §3
[25] = test system: MCF7; experiment: Cytotoxicity against human MCF7 cells assessed as population doubling at 1.75 uM after 1 week […] relative to control; type: functional; procedure, shortened: as §3
[26] = test system: MCF7; experiment: Cytotoxicity against human MCF7 cells assessed as population doubling at 2.25 uM after 1 week […] relative to control; type: functional; procedure, shortened: as §3
[27] = test system: MCF7; experiment: Cytotoxicity against human MCF7 cells assessed as cell senescence at 1.75 uM after 1 week by beta-galactosidase assay; type: functional
[28] = test system: MCF7; experiment: Cytotoxicity against human MCF7 cells assessed as cell senescence at 2.25 uM after 1 week by beta-galactosidase assay; type: functional
[29] = test system: MCF7; experiment: Selectivity ratio of IC50 for human MCF7 cells to IC50 for human WI38 cells
[30] = test system: MCF7; experiment: Cytotoxicity against human MCF7 cells assessed as population doubling at 2 uM after 1 week […] relative to control; type: functional; procedure, shortened: as §3
[31] = test system: MCF7; experiment: Cytotoxicity against human MCF7 cells assessed as cell senescence at 1 uM after 1 week by beta-galactosidase assay; type: functional
[32] = test system: MCF7; experiment: Cytotoxicity against human MCF7 cells assessed as cell senescence at 2 uM after 1 week by beta-galactosidase assay; type: functional

T1 sequence (O14746 whole entry): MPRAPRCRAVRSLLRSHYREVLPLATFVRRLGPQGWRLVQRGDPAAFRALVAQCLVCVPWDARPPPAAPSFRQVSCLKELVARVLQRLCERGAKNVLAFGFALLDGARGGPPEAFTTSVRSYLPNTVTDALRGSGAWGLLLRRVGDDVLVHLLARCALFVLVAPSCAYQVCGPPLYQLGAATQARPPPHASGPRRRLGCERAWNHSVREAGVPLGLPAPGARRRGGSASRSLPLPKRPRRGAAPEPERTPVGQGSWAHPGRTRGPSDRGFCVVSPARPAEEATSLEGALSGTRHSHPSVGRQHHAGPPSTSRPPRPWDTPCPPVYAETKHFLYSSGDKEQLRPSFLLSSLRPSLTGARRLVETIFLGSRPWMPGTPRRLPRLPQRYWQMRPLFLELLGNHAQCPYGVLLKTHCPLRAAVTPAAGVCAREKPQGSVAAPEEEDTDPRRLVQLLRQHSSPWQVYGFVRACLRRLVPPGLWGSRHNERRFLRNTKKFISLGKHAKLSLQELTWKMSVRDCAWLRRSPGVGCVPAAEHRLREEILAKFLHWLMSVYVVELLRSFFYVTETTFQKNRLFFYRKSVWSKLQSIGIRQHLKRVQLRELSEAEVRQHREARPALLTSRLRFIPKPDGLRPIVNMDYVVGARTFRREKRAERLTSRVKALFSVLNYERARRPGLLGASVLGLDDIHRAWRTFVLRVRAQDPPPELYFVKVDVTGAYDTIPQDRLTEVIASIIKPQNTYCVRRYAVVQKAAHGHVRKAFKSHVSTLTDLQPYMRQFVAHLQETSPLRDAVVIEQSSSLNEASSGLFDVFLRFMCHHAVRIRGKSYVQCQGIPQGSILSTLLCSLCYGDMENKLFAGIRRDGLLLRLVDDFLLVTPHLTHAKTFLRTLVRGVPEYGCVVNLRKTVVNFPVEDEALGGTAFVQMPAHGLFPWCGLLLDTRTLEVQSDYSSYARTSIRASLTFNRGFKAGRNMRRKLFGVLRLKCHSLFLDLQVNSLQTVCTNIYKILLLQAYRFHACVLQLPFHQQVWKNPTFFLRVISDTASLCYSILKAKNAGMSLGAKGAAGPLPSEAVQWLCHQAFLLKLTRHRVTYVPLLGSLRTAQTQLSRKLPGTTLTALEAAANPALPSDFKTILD

SMILES | change in melting temperature (ΔTm) [1] | change in melting temperature (ΔTm) [2] | change in melting temperature (ΔTm) [3] | Activity [4] | KA [5] | KA [6] | KA [7] | KA [8] | KA [9] | Selectivity ratio [10] | Selectivity ratio [11] | Selectivity ratio [12] | Selectivity ratio [13] | EC50 [14] | inhibition [15] | IC50 [16] | IC50 [17] | IC50 [18] | Ratio IC50 [19] | change in melting temperature (ΔTm) [23] | also measured
O=C(CCCN1CCCC1)Nc1ccc(NC(=O)c2cccc(NC(=O)Nc3cccc(C(=O)Nc4ccc(NC(=O)CCCN5CCCC5)cc4)c3)c2)cc1 | 10.1 °C | 12 °C | 17.1 °C | Active | 0.4 ×10⁶ /M | 0.4 ×10⁶ /M | 3.1 ×10⁶ /M | 0.9 ×10⁶ /M | < 1 ×10³ /M | > 400 | > 400 | > 400 | > 400 | > 50 µM | 36% | 11.1 µM | > 50 µM | > 50 µM | 1 |  | Activity [20]: 96%; Activity [21]: 81.5%; Activity [22]: 1.6%
O=C(CCN1CCCC1)Nc1ccc(NC(=O)c2cccc(NC(=O)Nc3cccc(C(=O)Nc4ccc(NC(=O)CCN5CCCC5)cc4)c3)c2)cc1 | 10.2 °C | 13.5 °C | 18.7 °C | Active | 1.1 ×10⁶ /M | 1.4 ×10⁶ /M | 5 ×10⁶ /M | 2.1 ×10⁶ /M | < 1 ×10³ /M | > 400 | > 400 | > 400 | > 400 | > 50 µM | 6% | 2.6 µM | 5.3 µM | 7.5 µM |  | 0.4 °C | Activity [24]: 110.4%; Activity [25]: 109.6%; Activity [26]: 66.5%; Activity [27]: 3.1%; Activity [28]: 2.4%
O=C(CCN1CCCC1)Nc1cccc(NC(=O)c2ccc(NC(=O)Nc3ccc(C(=O)Nc4cccc(NC(=O)CCN5CCCC5)c4)cc3)cc2)c1 | 0.5 °C | 5.1 °C | 7.5 °C |  |  |  |  |  |  |  |  |  |  |  |  | 3.2 µM | 4.3 µM | > 50 µM | 11.6 | 4.9 °C | Ratio IC50 [29]: 15.6; Activity [24]: 82.9%; Activity [30]: 44%; Activity [31]: 3%; Activity [32]: 4.1%
